# ChEMBL document CHEMBL1134286, “Novel erythromycin derivatives with aryl groups tethered to the C-6 position are potent protein synthesis inhibitors and active against multidrug-resistant respiratory pathogens” (J Med Chem, 2001)
# pIC50: −log10 of the molar value.
# Assays:
# [1] = Minimum inhibitory concentration against Streptococcus pyogenes 930MLSB; type: functional
# How it was run: (§1)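 MICs were determined by agar dilution following National Committee for Clinical Laboratory Standards recommendations. Values are in µg/mL.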
# Streptococcus pneumoniae [2] = assay: Cell free inhibiting activity against MLSB-resistant strain Streptococcus pneumoniae 1813 (methylated ribosomes for transcription/translation assay)
# [3] = Minimum inhibitory concentration against Streptococcus pyogenes EES 61 Ery-S; type: functional; how it was run: as §1
# Staphylococcus aureus [4] = assay: Minimum inhibitory concentration against Staphylococcus aureus A 5177 MLSB-i; type: functional; how it was run: as §1
# Staphylococcus aureus [5] = assay: Minimum inhibitory concentration against Staphylococcus aureus ATCC 6538PEry-S; type: functional; settings: ATCC 6538P; how it was run: as §1
# Streptococcus pneumoniae [6] = assay: Minimum inhibitory concentration against Streptococcus pneumoniae ATCC 6303 Ery-S; type: functional; how it was run: as §1
# Staphylococcus aureus [7] = assay: Minimum inhibitory concentration against Staphylococcus aureus 10649 (erythromycin susceptible strain); type: functional; how it was run: as §1
# [8] = Minimum inhibitory concentration against Streptococcus pneumoniae 5737 MLSB; type: functional; how it was run: as §1
# Streptococcus pneumoniae [9] = assay: Minimum inhibitory concentration against Streptococcus pneumoniae 5649 efflux; type: functional; how it was run: as §1
# [10] = Minimum inhibitory concentration against Haemophilus influenzae DILL Amp-R; type: functional; how it was run: as §1
# [11] = Minimum inhibitory concentration against Streptococcus pyogenes PIU2548 efflux; type: functional; how it was run: as §1
# Streptococcus pneumoniae [12] = assay: Cell free inhibiting activity against erythromycin-susceptible strain Streptococcus pneumoniae 5635 (Wild type ribosomes for transcription/translation assay)
# Mus musculus [13] = organism: Mus musculus; assay: Mouse protection tests for effective dose against Staphylococcus aureus 10649 ((erythromycin susceptible strain)) infected mice; type: functional
# Streptococcus pneumoniae [14] = assay: Minimum inhibitory concentration against Streptococcus pneumoniae 6303 (erythromycin susceptible strain); type: functional; how it was run: as §1
# Mus musculus [15] = organism: Mus musculus; assay: Mouse protection tests for effective dose against Streptococcus pneumoniae 6303 ((erythromycin susceptible strain)) infected mice; type: functional
# Staphylococcus aureus [16] = assay: Minimum inhibitory concentration against Staphylococcus aureus A 5278 MLSB-c; type: functional; how it was run: as §1
SMILES,MIC [1],pIC50 (Streptococcus pneumoniae [2]),MIC [3],MIC (Staphylococcus aureus [4]),MIC (Staphylococcus aureus [5]),MIC (Streptococcus pneumoniae [6]),MIC (Staphylococcus aureus [7]),MIC [8],MIC (Streptococcus pneumoniae [9]),MIC [10],MIC [11],pIC50 (Streptococcus pneumoniae [12]),ED50 (Mus musculus [13]),MIC (Streptococcus pneumoniae [14]),ED50 (Mus musculus [15]),MIC (Staphylococcus aureus [16])
CC[C@H]1OC(=O)[C@H](C)C(=O)[C@H](C)[C@@H](O[C@@H]2O[C@H](C)C[C@H](N(C)C)[C@H]2O)[C@](C)(OC/C=C/c2ccc3nccnc3c2)C[C@@H](C)C(=O)[C@H](C)[C@H]2NC(=O)O[C@@]21C,1 µg/mL,4.40,0.03 µg/mL,0.1 µg/mL,0.1 µg/mL,0.015 µg/mL,0.1 µg/mL,0.25 µg/mL,0.5 µg/mL,2 µg/mL,0.25 µg/mL,7.10,< 6.25 mg/kg,0.015 µg/mL,33.1 mg/kg,> 100 µg/mL
CC[C@H]1OC(=O)[C@H](C)C(=O)[C@H](C)[C@@H](O[C@@H]2O[C@H](C)C[C@H](N(C)C)[C@H]2O)[C@](C)(OCC=Cc2cnc3ccccc3c2)C[C@@H](C)C(=O)[C@H](C)[C@H]2NC(=O)O[C@@]21C [CETHROMYCIN],1 µg/mL,4.55,0.004 µg/mL,0.05 µg/mL,0.05 µg/mL,0.004 µg/mL,0.05 µg/mL,0.25 µg/mL,0.125 µg/mL,2 µg/mL,0.25 µg/mL,7.40,9.4 mg/kg,0.004 µg/mL,7.8 mg/kg,> 100 µg/mL
CC[C@H]1OC(=O)[C@H](C)C(=O)[C@H](C)[C@@H](O[C@@H]2O[C@H](C)C[C@H](N(C)C)[C@H]2O)[C@](C)(OC/C=C/c2ccccc2)C[C@@H](C)C(=O)[C@H](C)[C@@H](O)[C@]1(C)O,64 µg/mL,–,0.25 µg/mL,1.56 µg/mL,1.56 µg/mL,1 µg/mL,–,64 µg/mL,2 µg/mL,128 µg/mL,2 µg/mL,–,–,–,–,> 100 µg/mL
CC[C@H]1OC(=O)[C@H](C)C(=O)[C@H](C)[C@@H](O[C@@H]2O[C@H](C)C[C@H](N(C)C)[C@H]2O)[C@](C)(OC/C=C/c2cnc3cccnc3c2)C[C@@H](C)C(=O)[C@H](C)[C@H]2NC(=O)O[C@@]21C,2 µg/mL,4.60,0.03 µg/mL,0.05 µg/mL,0.05 µg/mL,0.015 µg/mL,0.05 µg/mL,0.25 µg/mL,1 µg/mL,2 µg/mL,0.5 µg/mL,7.00,12.5 mg/kg,0.015 µg/mL,17.3 mg/kg,> 100 µg/mL
CC[C@H]1OC(=O)[C@H](C)C(=O)[C@H](C)[C@@H](O[C@@H]2O[C@H](C)C[C@H](N(C)C)[C@H]2O)[C@](C)(OC/C=C/c2cnc3ccccc3c2)C[C@@H](C)C2=NCCN3C(=O)O[C@@]1(C)[C@H]3[C@H]2C,16 µg/mL,–,0.06 µg/mL,0.05 µg/mL,0.05 µg/mL,0.06 µg/mL,0.05 µg/mL,128 µg/mL,1 µg/mL,4 µg/mL,2 µg/mL,–,60.4 mg/kg,0.06 µg/mL,23.5 mg/kg,> 100 µg/mL
CC[C@H]1OC(=O)[C@H](C)C(=O)[C@H](C)[C@@H](O[C@@H]2O[C@H](C)C[C@H](N(C)C)[C@H]2O)[C@](C)(OCCNCCc2ccccc2)C[C@@H](C)C(=O)[C@H](C)[C@H]2NC(=O)O[C@@]21C,> 128 µg/mL,–,0.03 µg/mL,0.1 µg/mL,0.2 µg/mL,0.03 µg/mL,–,> 128 µg/mL,2 µg/mL,4 µg/mL,2 µg/mL,–,–,–,–,> 100 µg/mL
CC[C@H]1OC(=O)[C@H](C)C(=O)[C@H](C)[C@@H](O[C@@H]2O[C@H](C)C[C@H](N(C)C)[C@H]2O)[C@](C)(OC/C=C/c2ccc3ccccc3n2)C[C@@H](C)C(=O)[C@H](C)[C@H]2NC(=O)O[C@@]21C,16 µg/mL,–,0.125 µg/mL,0.39 µg/mL,0.39 µg/mL,0.125 µg/mL,–,64 µg/mL,1 µg/mL,8 µg/mL,1 µg/mL,–,–,–,–,> 100 µg/mL
CC[C@H]1OC(=O)[C@H](C)C(=O)[C@H](C)[C@@H](O[C@@H]2O[C@H](C)C[C@H](N(C)C)[C@H]2O)[C@](C)(OC/C=C/c2cccc3cccnc23)C[C@@H](C)C(=O)[C@H](C)[C@H]2NC(=O)O[C@@]21C,> 32 µg/mL,–,0.03 µg/mL,0.1 µg/mL,0.2 µg/mL,0.03 µg/mL,–,> 32 µg/mL,0.5 µg/mL,8 µg/mL,0.5 µg/mL,–,–,–,–,> 100 µg/mL
